Screening data: PubChem BioAssay, Johns Hopkins Ion Channel Center
Rows were chosen to be rich in hits. Some 2.9% of all compounds tested hit in one or more screens of this group.
TRPC4 potent = allosterically enhances the mouse TRPC4 cation channel. Q9QUQ5. HEK293 TRPC4beta/mu-opioid, DAMGO EC20, Fluo-4 Ca2+ flux; hits give high values. AID 2227. B-score at 10 µM. actives 0.42% (n = 310,000);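 active = B-score of calcium response area above 5 SD of library B-scores, with initial fluorescence ratio within 5 SD of library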;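 note: B-score of integrated fluorescence ratio over time as area under calcium response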
TRPC6 inhibitor = inhibitors of mouse TRPC6 channel; Q61143; HEK293-TRPC6, membrane potential dye, ACh-evoked depolarization; hits give low values; B-score at 10 µM; actives 1.1% (n = 310,000);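 active = B-score under library mean minus 3 SD, initial fluorescence not abnormally high, positive integrated signal ratio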;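 note: B-score derived from integrated fluorescence ratio over the kinetic read; more negative B-score means stronger inhibition of depolarization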
TRPC4 inh = inhibitors of mouse TRPC4 channel; Q9QUQ5; HEK293 TRPC4beta/mu-opioid, DAMGO-evoked Fluo4 calcium flux; hits give low values; B-score at 10 µM; actives 0.39% (n = 300,000); AID 2247;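 active = B-score over 3 SD under the library average, no early fluorescence shift, positive overall ratio signal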
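Signal: kinetic Fluo4 fluorescence imaging of calcium influx. Material: stable TRPC4beta/mu-opioid receptor HEK293 cells. Probe or stimulus: DAMGO in two steps, submaximal then maximal.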
TRPC6 activator = activates the mouse TRPC6 cation channel | B-score at 10 µM | HEK293-TRPC6 membrane potential dye fluorescence; hits give high values | Q61143 | actives 0.13% (n = 310,000);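 active = B-score of the integrated fluorescence ratio above library mean plus 3 SD, and starting fluorescence ratio within library mean plus 5 SD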;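 note: higher score means more depolarization so channel activation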
TRPC4 act = opens the mouse TRPC4 cation channel. HEK293 TRPC4beta/mu-opioid, Fluo4 calcium fluorescence; hits give high values. B-score at 10 µM. actives 0.49% (n = 310,000);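 active = B-score above 5 SD of library B-scores, and initial fluorescence ratio not above library mean plus 5 SD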;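 note: positive B-score marks a calcium rise read as TRPC4 activation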
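system = HEK293 cells stably co-expressing mouse TRPC4beta and mu-opioid receptor | schedule = Fluo4 dye loading 45 min at room temperature, 110 s recording | measure = B-scored integrated calcium fluorescence ratio | signal = Fluo4 calcium-sensitive dye fluorescence, kinetic, 1 Hz baseline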
Kir21 inh = blocks the mouse Kir2.1 inward-rectifier potassium channel. P35561. HEK293-Kir2.1, FluxOR thallium flux fluorescence; hits give low values. B-score at 10 µM. actives 0.85% (n = 310,000). AID 1672;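 active = fluorescence ratio B-score at or below minus 3 SD of library scores, with starting-brightness B-score within 2 SD, cut at about -4.2 in these data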;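 note: channel flux triggered by added potassium and thallium sulfate stimulus; B-score of peak minus minimum fluorescence over baseline after thallium stimulus; more negative B-score means stronger Kir2.1 block with less thallium influx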
Target sequence (P35561 whole entry, looked up): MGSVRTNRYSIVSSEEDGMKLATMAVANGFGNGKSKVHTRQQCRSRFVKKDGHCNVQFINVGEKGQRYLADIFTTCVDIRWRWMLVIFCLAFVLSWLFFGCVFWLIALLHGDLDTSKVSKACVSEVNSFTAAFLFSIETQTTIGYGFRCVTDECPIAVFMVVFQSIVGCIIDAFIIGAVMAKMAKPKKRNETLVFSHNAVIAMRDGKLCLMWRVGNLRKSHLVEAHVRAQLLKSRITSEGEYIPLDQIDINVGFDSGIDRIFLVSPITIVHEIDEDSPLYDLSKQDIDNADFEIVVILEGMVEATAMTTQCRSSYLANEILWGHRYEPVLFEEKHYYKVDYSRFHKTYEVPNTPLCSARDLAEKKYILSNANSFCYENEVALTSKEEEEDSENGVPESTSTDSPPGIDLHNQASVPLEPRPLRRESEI
TRPC4 sel inh 2 = mouse TRPC4 off-target activity of TRPC6 inhibitors, second screen. inhibition, % at 10 µM. HEK293 TRPC4/MOR, membrane potential dye fluorescence; channel activated by saturating DAMGO dose. shares compounds with TRPC6 inhibitor. AID 2776. actives 42% (n = 920);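 active = compounds whose fluorescence signal differed from control wells by over 3 SD, either direction, in both duplicate plates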
TRPC4 spec = tests whether TRPC6 inhibitors also affect mouse TRPC4 | shares compounds with TRPC6 inhibitor | HEK293 TRPC4/mu-opioid, membrane potential fluorescence | activity change, negative = inhibition, % at 10 µM | actives 61% (n = 920);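 active = rise or fall in signal beyond 3 SD of buffer-only wells in both replicate plates, either sign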;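 note: integrated kinetic ratio of fluorescence range over baseline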
HEK293 MPD ctr 2-1 = parental HEK293 nonspecific activity of TRPC6 inhibitors, second screen | shares compounds with TRPC6 inhibitor | parental HEK293 membrane potential dye fluorescence; maximal acetylcholine challenge after compound addition | signal change vs control, % at 10 µM | actives 31% (n = 920);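 active = membrane potential signal moving either way by over 3 SD of the maximum-effect control, in both duplicate plates, meaning non-specific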
HEK293 MPD ctr-1 = counter-screen for TRPC6 inhibitors: effect in parental HEK293 cells. membrane potential signal change, % at 10 µM. shares compounds with TRPC6 inhibitor. parental HEK293 membrane potential dye fluorescence. actives 60% (n = 920);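 active = membrane potential signal shifting up or down by more than 3 SD of buffer-only wells, on both duplicate plates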
HEK293 MPD ctr-2 = parental HEK293 nonspecific activity of TRPC6 modulators; membrane potential dye fluorescence; membrane potential signal change, % at 10 µM; shares compounds with TRPC6 inhibitor; actives 51% (n = 2,400); AID 488924;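 active = membrane potential signal moves up or down beyond 5 SD from buffer-only wells, on both duplicate plates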
HEK293 MPD ctr 2-2 = second check of TRPC6 modulator effects in parental HEK293 cells; shares compounds with TRPC6 inhibitor; AID 488926; actives 14% (n = 2,400); membrane potential dye fluorescence; after compound, maximal acetylcholine stimulation; inhibition, % at 10 µM;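 active = membrane potential signal drops by more than 5 SD from the mean control signal, in both duplicate plates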;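 note: plate controls were acetylcholine ECmax control wells for no effect and buffer only wells for full effect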
TRPC4 ctr mod = selectivity of TRPC6 modulators against mouse TRPC4; shares compounds with TRPC6 inhibitor; HEK293 TRPC4/mu-opioid, membrane potential fluorescence; percent change from control (negative = decrease, positive = increase), % at 10 µM; actives 69% (n = 2,400); AID 488927;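 active = membrane potential signal moved up or down beyond 5 SD of buffer control wells, in both duplicate plates, actives on both sides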;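 note: plate controls were assay buffer wells for no effect and DAMGO maximal-effect wells for full effect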
TRPC4 ctr inh 2 = second selectivity test of TRPC6 modulators against mouse TRPC4; shares compounds with TRPC6 inhibitor; HEK293 TRPC4/mu-opioid, membrane potential dye fluorescence; stimulated with maximal-effect DAMGO; inhibition, % at 10 µM; actives 55% (n = 2,400);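 active = drop in membrane potential signal beyond 5 SD of the control wells in both duplicate plates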;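 note: TRPC4 counter screen for TRPC6 hits run under conditions tuned for TRPC6 not TRPC4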
TRPC6 inh conf = mouse TRPC6 inhibitor confirmation | inhibition, % at 10 µM | HEK293-TRPC6, membrane potential dye, ACh-evoked depolarization | actives 43% (n = 3,300) | shares compounds with TRPC6 inhibitor;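 active = fluorescence ratio falls more than 5 SD below the full-stimulation control mean, in both duplicate runs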;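 note: integrated fluorescence ratio of peak minus minimum over baseline after agonist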
TRPC6 act conf = confirmation of mouse TRPC6 activators | shares compounds with TRPC6 inhibitor | HEK293-TRPC6 membrane potential dye fluorescence, FDSS | activation, % at 10 µM | actives 11% (n = 2,800) | AID 488961;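 active = ratio signal rise beyond 5 SD above unstimulated control wells' mean, seen in both duplicate runs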;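 note: plate controls were buffer EC0 wells for no effect and acetylcholine ECmax response for full effect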
* = called active by the depositor; i = inactive; / = no result given.

SMILES	TRPC4 potent	TRPC6 inhibitor	TRPC4 inh	TRPC6 activator	TRPC4 act	Kir21 inh	TRPC6 inh conf	TRPC6 act conf	others
O=C(O)Cc1sc(Nc2ccc(F)cc2)nc1-c1cccs1	i	i	i	i	i	-1.1	/	/
Cc1ccc(C)c(N2CCN(C(=O)c3ccc(CS(=O)(=O)c4ccccc4C)o3)CC2)c1	i	-8.8*	i	i	i	-0.41	i	i	TRPC4 sel inh 2=i;TRPC4 spec=i;HEK293 MPD ctr 2-1=i;HEK293 MPD ctr-1=i
CCC(=O)c1ccc2c(c1)N(CCCN(C)C)c1ccccc1S2	i	-6.1*	i	i	i	-4.2	70%*	i	HEK293 MPD ctr-2=-232%*;HEK293 MPD ctr 2-2=72%*;TRPC4 ctr mod=-38%*;TRPC4 ctr inh 2=81%*
COc1cccc(CN(C(=O)Cn2nnc(-c3ccccc3F)n2)C(C(=O)NC(C)(C)C)c2ccncc2)c1 (stereo unspecified)	i	i	i	i	i	0.74	/	/
CCCn1cnc2c(=S)nc(N)[nH]c21	i	i	i	i	i	-0.02	/	/
Cc1ccc(C(=O)Nc2cccc(C(=O)N/N=C/c3ccc(F)cc3)c2)cc1	i	-6*	i	i	i	0.17	i	i	HEK293 MPD ctr-2=i;HEK293 MPD ctr 2-2=i;TRPC4 ctr mod=i;TRPC4 ctr inh 2=i
CCn1ncc(C2=NOC(C(=O)Nc3cnn(C45CC6CC(CC(C6)C4)C5)c3)C2)c1C (stereo unspecified)	i	i	i	19*	i	2.6	/	126%*	HEK293 MPD ctr-2=i;HEK293 MPD ctr 2-2=i;TRPC4 ctr mod=i;TRPC4 ctr inh 2=i
CCn1nnc(NC(=O)c2ccco2)n1	i	i	i	i	i	-2	/	/
CC1(C)CN(c2ccc(F)cc2)C1=O	i	i	i	i	i	0.09	/	/
Oc1cccc2ccc(Nc3ccccn3)nc12	i	-9.1*	i	i	i	-0.39	i	i	TRPC4 sel inh 2=i;TRPC4 spec=-15%*;HEK293 MPD ctr 2-1=i;HEK293 MPD ctr-1=-180%*
Cc1ccccc1-c1nc(P(=O)(c2ccccc2)c2ccccc2)c(N2CCOCC2)o1	i	i	i	i	i	0.18	/	/
CCCc1cc(C(=O)OCC(=O)N(CCC)c2c(N)n(Cc3ccccc3)c(=O)[nH]c2=O)sc1C	i	i	i	i	i	-0.21	/	/
Nc1ccccc1Sc1ccc(C(=O)c2ccccc2C(=O)O)cc1[N+](=O)[O-]	i	i	i	i	i	0.66	/	/
